Results as given in ChEMBL document CHEMBL1158806, “Cytotoxic activity of some natural and synthetic guaianolides” (J Nat Prod, 2005).
pIC50: −log10 of the molar value.

Legend:
Assay type in all cases: functional, cell-based
1A9 = assay: Cytotoxicity against human 1A9 cells after 3 days by SRB assay; settings: 1A9, 72 h
Procedure, shortened: (§1)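 Cells kept in RPMI-1640 with 25 mM HEPES, 0.25% sodium bicarbonate, 10% FBS and 100 µg/mL kanamycin. Freshly trypsinized cells seeded at 1500-7500 per well, with compound added from DMSO-diluted stock. After 3 days, attached cells fixed with cold 50% TCA and stained with 0.4% SRB. Bound dye solubilized and absorbance read at 562 nm. IC50 is 50% growth reduction, mean of three determinations.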

SK-MEL-2 = assay: Cytotoxicity against human SK-MEL-2 cells after 3 days by SRB assay; settings: SK-MEL-2, 72 h; procedure, shortened: as §1
HCT-8 = assay: Cytotoxicity against human HCT8 cells after 3 days by SRB assay; settings: HCT-8, 72 h; procedure, shortened: as §1
KB = assay: Cytotoxicity against human KB cells after 3 days by SRB assay; settings: 72 h; procedure, shortened: as §1
A549 = assay: Cytotoxicity against human A549 cells after 3 days by SRB assay; settings: A549, 72 h; procedure, shortened: as §1
[1] = Cytotoxicity against human KBVIN cells after 3 days by SRB assay; settings: 72 h; procedure, shortened: as §1
MCF7 = assay: Cytotoxicity against human MCF7 cells after 3 days by SRB assay; settings: MCF7, 72 h; procedure, shortened: as §1

Row | Compound | pIC50 (1A9) | pIC50 (SK-MEL-2) | pIC50 (HCT-8) | pIC50 (KB) | pIC50 (A549) | pIC50 [1] | pIC50 (MCF7)
1 | C=C1C(=O)O[C@H]2[C@H]1[C@@H](OC(=O)[C@@]1(C)CO1)CC(=C)[C@@H]1C[C@H](OC(=O)[C@H](O)[C@@H](NC(=O)c3ccccc3)c3ccccc3)[C@@]3(CO3)[C@H]21 | 6.70 | 6.00 | 6.30 | 6.52 | 6.10 | 5.12 | 
2 | C=C1C(=O)O[C@H]2[C@H]1[C@@H](OC(=O)[C@](C)(O)CBr)CC(=C)[C@@H]1C[C@H](O)[C@](O)(CBr)[C@H]21 | 6.40 |  |  | 5.96 | 5.38 | 5.89 | 
3 | C=C1C(=O)O[C@H]2[C@H]1[C@@H](OC(=O)[C@](C)(O)CI)CC(=C)[C@@H]1C[C@H](O)[C@]3(CO3)[C@H]21 | 6.10 |  |  | 5.70 | 5.14 | 5.74 | 
4 | C=C1C(=O)O[C@H]2[C@H]1[C@@H](OC(=O)[C@@]1(C)CO1)CC(=C)[C@@H]1C[C@H](OC(=O)[C@@H]3OC(c4ccccc4)=N[C@H]3c3ccccc3)[C@@]3(CO3)[C@H]21 | 6.10 | 5.82 | 6.30 | 5.59 | 5.47 | 5.59 | 
5 | C=C1C(=O)O[C@H]2[C@H]1[C@@H](OC(=O)[C@](C)(O)CBr)CC(=C)[C@@H]1C[C@H](O)[C@]3(CO3)[C@H]21 | 5.96 | 5.44 | 5.89 | 5.96 | 5.37 | 5.20 | 
6 | C=C1C(=O)O[C@H]2[C@H]1[C@@H](OC(=O)[C@](C)(O)CI)CC(=C)[C@@H]1C[C@H](O)[C@](O)(CI)[C@H]21 | 5.89 | 5.59 | 5.89 | 6.00 | 5.44 | 5.26 | 
7 | C=C1C(=O)O[C@H]2[C@H]1[C@@H](OC(=O)[C@@]1(C)CO1)CC(=C)[C@@H]1C[C@H](O)[C@](O)(CI)[C@H]21 | 5.25 | 5.03 | 5.35 | 5.39 | 4.86 | 4.73 | 
8 | C=C(C)C(=O)O[C@H]1CC(=C)[C@@H]2C[C@H](O)C(=C)[C@@H]2[C@H]2OC(=O)C(=C)[C@@H]21 [AGUERIN B] |  |  |  |  | 4.58 |  | 5.48
9 | C=C1C(=O)O[C@H]2[C@H]1[C@@H](OC(=O)[C@](C)(O)CO)CC(=C)[C@@H]1C[C@H](O)[C@]3(CO3)[C@H]21 [BABYLIN A] |  |  |  |  | < 4.58 |  | < 4.58
10 | C=C1C(=O)O[C@H]2[C@H]1[C@@H](OC(=O)[C@@]1(C)CO1)CC(=C)[C@@H]1C[C@H](O)[C@](O)(CO)[C@H]21 [BABYLIN B] |  |  |  |  | < 4.58 |  | < 4.58
11 | C=C1C(=O)O[C@H]2[C@H]1[C@@H](OC(=O)[C@@](C)(O)CO)CC(=C)[C@@H]1C[C@H](O)[C@@](O)(CCl)[C@H]21 [CEBELLIN J] |  |  |  |  | < 4.62 |  | < 4.62
12 | C=C1C(=O)O[C@H]2[C@H]1[C@@H](OC(=O)[C@](C)(O)CCl)CC(=C)[C@@H]1C[C@H](O)[C@](O)(CCl)[C@H]21 [CENTAUREPENSIN] | 6.15 |  |  | 5.39 | 4.99 | 5.55 | 
13 | C=C1C(=O)O[C@H]2[C@H]1[C@@H](OC(=O)[C@](C)(O)CCl)CC(=C)[C@@H]1C[C@H](O)[C@]3(CO3)[C@H]21 [CHLOROHYSSOPIFOLIN C] | 6.10 |  | 5.80 | 5.70 | 5.03 | 5.82 | 5.82
14 | C=C(CO)C(=O)O[C@H]1CC(=C)[C@@H]2C[C@H](O)C(=C)[C@@H]2[C@H]2OC(=O)C(=C)[C@@H]21 [CYNAROPICRIN] |  | 5.24 |  | 4.80 | 4.78 |  | 5.49
15 | C=C(CO)C(=O)O[C@H]1CC(=C)[C@@H]2C[C@H](O)[C@]3(CO3)[C@@H]2[C@H]2OC(=O)C(=C)[C@@H]21 [JANERIN] | 5.30 | 5.10 | 5.26 | 5.52 | 4.70 | 4.59 | 
16 | CO[C@@]12[C@H](COC(N)=O)C3=C(C(=O)C(C)=C(N)C3=O)N1C[C@@H]1N[C@@H]12 [MITOMYCIN] |  |  | 6.22 | 6.22 | 6.52 |  | 5.82
17 | CC(=O)O[C@H]1C(=O)[C@@]2(C)[C@H]([C@H](OC(=O)c3ccccc3)[C@]3(O)C[C@H](OC(=O)[C@H](O)[C@@H](NC(=O)c4ccccc4)c4ccccc4)C(C)=C1C3(C)C)[C@]1(OC(C)=O)CO[C@@H]1C[C@@H]2O [PACLITAXEL] | 8.70 |  | 7.89 | 9.00 |  |  | 
18 | C=C1C(=O)O[C@H]2[C@H]1[C@@H](OC(=O)[C@]1(C)CO1)CC(=C)[C@@H]1C[C@H](O)[C@]3(CO3)[C@H]21 [REPIN] | 6.52 | 5.60 | 6.10 | 5.85 | 5.60 | 6.10 | 5.96
